Activity calls are given as the source filed them. No cut-off for these calls is given here.

The target of data set [1] is GABA-A receptor; anion channel (Rattus norvegicus) (UniProt O09028+P15431+P18506+P18508+P19969+P20236+P23574+P23576+P28471+P28473+P30191+P62813+P63079+P63138+Q91ZM7+Q9ES14). Put plainly: Binding constant was determined by displacing potential to [3H]-diazepam binding in cerebral cortex homogenates of rat. It counts as tissue-based. The procedure, abridged: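 Wistar rat cerebral cortex homogenate incubated with compound and 2 nM [3H]diazepam at 0 °C for 60 min. Bound label trapped on glass filters and counted by scintillation. Ki = IC50/(1 + L/Kd).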

For data set [2], the system named is Mus musculus. Put plainly: Effective dose against pentylenetetrazole intoxicity in mice administered orally. The format is functional. Particulars: Mus musculus, po; read-out: ED50.
The subject of data set [3] is Mus musculus. Put plainly: Effective dose against tetrabenazine induced ptosis in mice administered orally. It counts as functional. Particulars: Mus musculus, po; read-out: ED50. The procedure, abridged:
(§1)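 Male DS mice, 20-27 g, groups of five. Compound given po or sc in saline or gum arabic at 0.1 mL/10 g. Tetrabenazine 50 mg/kg sc given 1, 4 or 24 h later. Ptosis scored 1-4 at 1 h after TBZ, with ridit transformation. Dose for 50% prevention by regression.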

The species entered for data set [4] is Rattus norvegicus. Put plainly: Inhibitory activity against uptake of [3H]norepinephrine into rat brain synaptosomes. The format is functional. The procedure, abridged: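 P2 synaptosomes from male Wistar rat cerebral cortex incubated with [3H]norepinephrine at 37 °C for 20 min, with compound at 5-6 concentrations. Stopped by Krebs-Henseleit dilution and glass-fibre filtration, then scintillation counting. IC50 taken as the concentration giving 50% uptake inhibition.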

Data set [5] deals with Rattus norvegicus. Put plainly: Effective dose against anticonflict effect in rats when administered through oral route. The format is functional. In short, it runs like this: (§2)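 Wistar rats in groups of 5-8, Geller-Seifter conflict procedure. Rats trained to lever-press for food on a variable-interval 60-s schedule. Oral dosing. A dose counted positive when shocks exceeded 12 or shock ratio exceeded 4 over four consecutive tone periods. ED50 with 95% limits by probit.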

In data set [6] the test system is Mus musculus. Put plainly: Effective dose against pentylenetetrazole intoxicity in mice administered through subcutaneous route;NE = no effect at 10 mg/kg. It counts as functional, organism-based. On the set-up: dose 10 mg/kg.
Data set [7] relates to Mus musculus. Put plainly: Effective dose against tetrabenazine induced ptosis in mice administered subcutaneously. The format is functional. The note with it: sc. In short, it runs like this:
as §1

The subject of data set [8] is Mus musculus. Put plainly: Effective dose against pentylenetetrazole intoxicity in mice administered through subcutaneous route; NE = no effect at 10 mg/kg. The format is functional, organism-based. On the set-up: dose 10 mg/kg.
Data set [9] concerns Mus musculus. Put plainly: Effective dose against pentylenetetrazole intoxicity in mice administered orally; NE = no effect at 50 mg/kg. The format is functional, organism-based. On the set-up: dose 50 mg/kg.
The subject of data set [10] is Mus musculus. Put plainly: Effective dose against pentylenetetrazole intoxicity in mice administered through subcutaneous route;NE= no effect at 10 mg/kg. It counts as functional, organism-based. On the set-up: dose 10 mg/kg.
Data set [11] has as its system Mus musculus. Put plainly: Effective dose against pentylenetetrazole intoxicity in mice administered subcutaneously; NE= no effect at 100 mg/kg. The format is functional, organism-based. On the set-up: dose 100 mg/kg.
Data set [12] has as its system Mus musculus. Put plainly: Percent inhibition against tetrabenazine induced ptosis in mice administered subcutaneously at 50 mg/kg. The format is functional. Particulars: sc, route subcutaneous. The procedure, abridged: as §1
Data set [13] relates to Mus musculus. Put plainly: Effective dose against pentylenetetrazole intoxicity in mice administered orally; NE= no effect at 50 mg/kg. It counts as functional, organism-based. On the set-up: dose 50 mg/kg.
Data set [14] is described as follows: Acute toxicity was measured in mice after peroral administration. It counts as organism-based. The note with it: mouse, in vivo, po. The procedure, abridged:
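Male DS mice, 20-26 g, given compound orally; mortality checked the day after treatment in groups of 10. LD50 by probit method, or by up-and-down method of Brownlee et al. (n = 5) where estimated.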

The subject of data set [15] is Mus musculus. Put plainly: Effective dose against pentylenetetrazole intoxicity in mice administered through subcutaneous route. It counts as functional. The note with it: sc.
In data set [16] the test system is Rattus norvegicus. Put plainly: Effective dose was evaluated by their anticonflict effect in rats when administered through oral route. It counts as functional. In short, it runs like this:
as §2

Data set [17] concerns Mus musculus. Put plainly: Percent inhibition against tetrabenazine induced ptosis in mice administered orally at 50 mg/kg. The format is functional. The note with it: route oral. In short, it runs like this:
as §1

In data set [18] the test system is Mus musculus. Put plainly: Effective dose against pentylenetetrazole intoxicity in mice administered through subcutaneous route; NE = no effect at dose 10 mg/kg. The format is functional, organism-based. On the set-up: dose 10 mg/kg.
In data set [19] the test system is Mus musculus. Put plainly: Effective dose against pentylenetetrazole intoxicity in mice administered orally; NE = not effective at dose 50 mg/kg. It counts as functional, organism-based. On the set-up: dose 50 mg/kg.
The subject of data set [20] is Mus musculus. Put plainly: Effective dose against pentylenetetrazole intoxicity in mice administered subcutaneously; NE = not effective at dose 10 mg/kg. The format is functional, organism-based. On the set-up: dose 10 mg/kg.
The test system of data set [21] is Mus musculus. Put plainly: Percent Inhibition against pentylenetetrazole intoxicity in mice administered orally at 50 mg/kg. It counts as functional. Particulars: route oral.

Usually ED50 stands for the midpoint of the dose-response relation. In general, IC50 refers to the concentration that gives 50% inhibition. `O=C1CN=C(c2ccccc2F)c2cc(Br)ccc2N1C1CCNCC1` yielded a K2 in data set [1] of 0.033 µM. In addition, the ED50 in the data set with Mus musculus [2] turned out to be 2.7 mg/kg; in the data set with Mus musculus [3], 5.37 mg/kg; in the data set with Rattus norvegicus [5] it was 4.54 mg/kg. This molecule came in with an IC50 in the data set filed under Rattus norvegicus [4] of 288 nM.
As for `CN1CCC(N2C(=O)CN=C(c3cccc(Cl)c3)c3cc(Cl)ccc32)CC1`, the K2 in [1] amounted to 23 µM. Also, in the data set with Mus musculus [6], the ED50 result was “inactive”. In the data set with Mus musculus [7], this molecule displayed a 50% effective dose (ED50) of 19.3 mg/kg.
`O=C1CN=C(c2ccccc2F)c2ccccc2N1C1CCNCC1`: the K2 in data set [1] amounted to 0.15 µM. Moreover, the ED50 entry with Mus musculus [8] and in the data set on Mus musculus [9] was “inactive” in each case. The molecule also yielded an ED50 with Mus musculus [7] of 0.07 mg/kg.
Consider `CN1CCC(N2C(=O)CN=C(c3ccccc3F)c3cc(N(C)C)ccc32)CC1`, for which the K2 in data set [1] is 8.3 µM. Besides, the ED50 entry in the data set with Mus musculus [10] is “inactive”. For the same molecule, in the data set on Mus musculus [7], the median effective dose (ED50) amounted to 0.7 mg/kg.
The inhibition in vivo is the percentage by which the read-out fell short of the control. The low end stands for a weak effect, the high end for a strong effect. Turning to `CN1CCC(N2C(=O)CN=C(c3ccccc3F)c3ccc(Cl)cc32)CC1`, in data set [1], the K2 was 0.69 µM. Also, the ED50 entry in the data set on Mus musculus [11] and with Mus musculus [13] was “inactive” each time. In addition, the inhibition in vivo at 50 mg/kg in the data set with Mus musculus [12] is 34%.
Molecule `CN1CCC(N2C(=O)CN=C(c3ccccc3)c3cc(Br)ccc32)CC1` showed a K2 in data set [1] of 0.415 µM. The 50% effective dose (ED50) in the data set with Mus musculus [2] is 21.4 mg/kg; in the data set with Mus musculus [3] it was 2.88 mg/kg; in the data set on Rattus norvegicus [5] it was 17.4 mg/kg.
With `CN(C)CCCN1c2ccccc2CCc2ccccc21` [IMIPRAMINE], the 50% effective dose (ED50) in the data set on Mus musculus [3] came out at 2.14 mg/kg; in the data set with Mus musculus [7], 0.8 mg/kg. In the data set filed under Rattus norvegicus [4], this molecule registered a half-maximal inhibitory concentration (IC50) of 85 nM.
The term LD50 denotes the dose expected to kill half of the subjects tested. For `CNC1=Nc2ccc(Cl)cc2C(c2ccccc2)=[N+]([O-])C1` [CHLORDIAZEPOXIDE], the ED50 in the data set with Mus musculus [3] was 2.7 mg/kg. Also, in data set [14], the LD50 turned out to be 877 mg/kg.
As to `CN1CCC(N2C(=O)CN=C(c3ccccc3F)c3cc(Br)ccc32)CC1`, the K2 in data set [1] was found to be 0.049 µM. For the same molecule, the median effective dose (ED50) in the data set on Mus musculus [15] is 0.79 mg/kg; in the data set on Mus musculus [2], 1.61 mg/kg; in the data set on Mus musculus [3], 3.85 mg/kg; with Rattus norvegicus [16], 1.23 mg/kg; in the data set with Mus musculus [7] it was 2.45 mg/kg.
Molecule `Cc1ccc2c(c1)C(c1ccccc1F)=NCC(=O)N2C1CCN(C)CC1` had a K2 in data set [1] of 0.26 µM. In addition, the ED50 result in the data set on Mus musculus [8] is “inactive”. In the data set on Mus musculus [7], this molecule returned a median effective dose (ED50) of 0.84 mg/kg.
On to `O=C1CN=C(c2ccccc2F)c2cc(Cl)ccc2N1C1CCN(Cc2ccccc2)C1` (stereo not given), for which the K2 in data set [1] amounted to 0.27 µM. Moreover, the ED50 in the data set with Mus musculus [2] worked out at 1.52 mg/kg. The same molecule returned an inhibition in vivo at 50 mg/kg in the data set on Mus musculus [17] of 58%.
`O=C1C(O)N=C(c2ccccc2F)c2ccccc2N1C1CCNCC1` (stereo not given) gave a K2 in [1] of 0.36 µM. The ED50 result with Mus musculus [18] is “inactive”. The same molecule yielded a 50% effective dose (ED50) with Mus musculus [7] of 0.23 mg/kg.
For `CN1CCC(N2C(=O)CN=C(c3ccccc3)c3ccccc32)CC1`, the ED50 result with Mus musculus [19] and with Mus musculus [20] was “inactive” in each case. In addition, the median effective dose (ED50) in the data set with Mus musculus [3] stood at 0.38 mg/kg; with Mus musculus [7], 0.26 mg/kg.
Regarding `CN1CCC(N2C(=O)CN=C(c3ccccc3F)c3ccccc32)CC1`, the K2 in data set [1] came out at 0.2 µM. For the same molecule, the inhibition in vivo at 50 mg/kg with Mus musculus [21] turned out to be 37.5%. In the data set on Mus musculus [7], this molecule gave a median effective dose (ED50) of 0.21 mg/kg.
Take `O=C1CN=C(c2ccccc2)c2cc(Br)ccc2N1C1CCNCC1`: the K2 in data set [1] came to 0.57 µM. In addition, the values for the median effective dose (ED50) in the data set on Mus musculus [2] and in the data set on Mus musculus [3] were 38.8 mg/kg and 0.76 mg/kg, respectively. This molecule registered an IC50 in the data set filed under Rattus norvegicus [4] of 402 nM.
For `CN1CCC(N2C(=O)C(O)N=C(c3ccccc3F)c3cc(Cl)ccc32)CC1` (stereo not given), in data set [1], the K2 came to 0.074 µM. Besides, the results for the ED50 in the data set with Mus musculus [2] and in the data set with Mus musculus [3] were 2.41 mg/kg and 9.79 mg/kg, respectively.
`CN1CCC(N2C(=O)CN=C(c3ccccc3F)c3cc(F)ccc32)CC1`: the ED50 stood at 26.9 mg/kg with Mus musculus [15], 1.62 mg/kg with Mus musculus [3], 11.4 mg/kg with Rattus norvegicus [16] and 0.27 mg/kg with Mus musculus [7]. In addition, the concentration for half-maximal inhibition (IC50) in the data set filed under Rattus norvegicus [4] turned out to be 53700 nM.
Turning to `COc1ccc2c(c1)C(c1ccccc1F)=NCC(=O)N2C1CCN(C)CC1`, in data set [1], the K2 is 1.26 µM. The ED50 entry in the data set with Mus musculus [8] was “inactive”. In the data set on Mus musculus [7], this molecule gave an ED50 of 1.24 mg/kg.
